Shown are actives, neighbours in structure and some others; about 4.3% of the full set was active somewhere.
TAAR1 ag: human TAAR1 agonism; Q96RJ0; CHO RD-HGA16 TAAR1, Fluo-8 calcium fluorescence; vehicle wells 0%, saturating PEA agonist 100%; activation, % at 3 µM; actives 0.99% (n = 360,000); AID 624467;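 active = activation above the mean activation of all test compounds in the run plus 3 SD, cut at about 38% in these data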
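Signal – calcium-sensitive Fluo-8 signal, excitation 470-495, emission 515-575 nm · System – RD-HGA16 (CHO) cells co-expressing Gα16 and hTAAR1 · Incubation – 17-24 h seeding, 75 min 37 °C dye, 30 min RT · Compound dosing – 3 µM single concentration · Repeats – no replicates (n 1)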
OX1R antag-1: blocks the human orexin 1 receptor | O43613 | CHO/OX1R cells, Fluo-8 calcium fluorescence, orexin A | inhibition, % at 5 µM | actives 0.43% (n = 330,000) | AID 434989;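 active = inhibition above its plate's threshold, mean inhibition of all tested compounds on the plate plus 3 SD, cut at about 37% in these data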;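 also: 0% = orexin A challenge wells and 100% = SB-334867-A antagonist wells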
Target sequence (O43613 whole entry, looked up): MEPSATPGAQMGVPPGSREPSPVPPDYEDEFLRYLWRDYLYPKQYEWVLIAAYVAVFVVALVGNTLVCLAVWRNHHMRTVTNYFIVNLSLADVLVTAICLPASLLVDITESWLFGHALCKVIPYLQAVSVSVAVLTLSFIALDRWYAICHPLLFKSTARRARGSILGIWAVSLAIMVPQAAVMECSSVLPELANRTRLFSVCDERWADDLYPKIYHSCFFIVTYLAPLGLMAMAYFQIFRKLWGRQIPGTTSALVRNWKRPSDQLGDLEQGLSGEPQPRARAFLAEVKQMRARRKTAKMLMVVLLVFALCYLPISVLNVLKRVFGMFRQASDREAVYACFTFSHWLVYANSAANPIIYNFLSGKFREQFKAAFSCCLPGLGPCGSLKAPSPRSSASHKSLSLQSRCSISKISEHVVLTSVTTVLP
OX1R antag-2: blocks the human orexin 1 receptor. OX1R-expressing cells, FRET antagonist read-out. inhibition, % at 6.6 µM. actives 1.8% (n = 330,000); in the data active = inhibition mostly above about 38%, no sharp cut-off; inactive = mostly below about 40%;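 also: 0% = agonist challenge alone and 100% = reference antagonist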
GalR3 antag: blocks the human galanin receptor 3; HEK293 GalR3-CNG cAMP membrane potential fluorescence; galR3 body fused to GalR1 C-terminus; AID 651719; O60755; inhibition, % at 3 µM; actives 0.44% (n = 360,000);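 active = inhibition above the screen-wide average plus 3 SD, cut at about 13% in these data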;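 also: forskolin and galanin both at EC90 stimulate the cells; cAMP rise reported by CNG channel membrane potential dye signal; 0% = forskolin plus galanin with DMSO and 100% = forskolin alone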
TAAR1 antag: human TAAR1 antagonism; Q96RJ0; CHO RD-HGA16 TAAR1, Fluo-8 calcium fluorescence, antagonist; inhibition, % at 3 µM; actives 1.5% (n = 360,000);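 active = inhibition above a per-plate cutoff, the mean inhibition of test compounds on that plate plus 3 SD, cut at about 49% in these data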;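 also: 0% = DMSO plus EC80 beta-PEA response and 100% = DMSO alone without agonist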
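Test system: CHO RD-HGA16 cells bearing hTAAR1 | Reagent: β-PEA, EC80 | Compound dosing: 3 µM, single point | Schedule: Dye loading 75 min at 37 °C, then 30 min room temperature | Signal: Calcium fluorescence with Fluo-8 | Evaluation: Percent inhibition of PEA-evoked calcium signal, max/basal emission ratio | Control set: DMSO-only wells and EC80 β-PEA-stimulated wells | Repeats: Singlicate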
CHO parental Ca: counter-screen: ATP calcium response change in parental CHO cells; AID 463079; actives 0.63% (n = 330,000); parental CHO-K1, ATP-induced calcium, Fluo-8 fluorescence; inhibition, % at 5.6 µM;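 active = inhibition above that plate's mean sample inhibition plus 3 SD, cut at about 26% in these data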;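 also: 0% = ATP-challenged DMSO wells and 100% = DMSO wells without ATP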
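Material – parental CHO cells · Reagent – ATP stimulus · Compound – single nominal dose of 5.6 µM per compound · Detection – Fluo-8 fluorescence · Read-out basis – percent inhibition of calcium signal · Controls – ATP-challenged DMSO wells low, unchallenged DMSO wells high · Repeats – no replicates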
The depositor's hits bear a star.

What do the screens show for `O=C(c1ccc(CS(=O)(=O)c2ccc(Br)cc2)o1)N1CCN(c2ccc(F)cc2)CC1`?
TAAR1 ag: 3; OX1R antag-1: -16; OX1R antag-2: 4; GalR3 antag: -8; TAAR1 antag: 52*; CHO parental Ca: 5

Results for COCCNC(=O)CCC(=O)NNc1nc2ccccc2c2nc(-c3ccccc3)nn12 ?
TAAR1 ag: 2; OX1R antag-1: 6; OX1R antag-2: 72*; GalR3 antag: -4; TAAR1 antag: -1; CHO parental Ca: -3

What do the screens show for `CC(=O)Nc1ccc(Nc2c3c4c(cccc4n(C)c2=O)C(=O)c2ccccc2-3)cc1`?
TAAR1 ag: 7; OX1R antag-1: -16; OX1R antag-2: 28; GalR3 antag: -3; TAAR1 antag: 6; CHO parental Ca: -15

Results for Cc1ccc(C2C(/C=C3/SC(=S)NC3=O)=C(c3cccs3)Oc3ccccc32)cc1 (stereo not drawn) ?
TAAR1 ag: 1; OX1R antag-1: -6; OX1R antag-2: 33; GalR3 antag: -3; TAAR1 antag: 56*; CHO parental Ca: 8

Results for S=C(NCc1ccc(Cl)cc1)Nc1ccncc1 ?
TAAR1 ag: 15; OX1R antag-1: 15; OX1R antag-2: 26; GalR3 antag: 6; TAAR1 antag: 3; CHO parental Ca: 52*

Results for CC(NC(=O)[C@H](NC(=O)[C@@H]1Cc2ccccc2CN1)c1ccccc1)c1ccccc1 (stereo partly drawn) ?
TAAR1 ag: 3; OX1R antag-1: -16; OX1R antag-2: 50*; GalR3 antag: -7; TAAR1 antag: 0; CHO parental Ca: -16

Results for Cc1nn(-c2ccccc2)c(N2CCCC2)c1/C=N/NC(=O)c1cc(-c2cccnc2)nc2ccccc12 ?
TAAR1 ag: 10; OX1R antag-1: -4; OX1R antag-2: 12; GalR3 antag: -3; TAAR1 antag: 51*; CHO parental Ca: -21

How did CCCn1c(SCC(=O)Nc2ccc(F)c(Cl)c2)nc(O)cc1=O do in these assays?
TAAR1 ag: 2; OX1R antag-1: 13; OX1R antag-2: 4; GalR3 antag: -5; TAAR1 antag: -31; CHO parental Ca: 30*

What do the screens show for `O=C(c1cn(-c2ccccc2)nc1-c1cccs1)N1CCN(c2ccccn2)CC1`?
TAAR1 ag: 11; OX1R antag-1: -21; OX1R antag-2: 9; GalR3 antag: -5; TAAR1 antag: 49*; CHO parental Ca: -20

What do the screens show for `COc1ccc(NC(=O)c2c(Nc3ccccc3)sc(C(=O)c3ccc(F)cc3)c2N)cc1`?
TAAR1 ag: 10; OX1R antag-1: 14; OX1R antag-2: 19; GalR3 antag: -7; TAAR1 antag: 34; CHO parental Ca: 31*

How did CCN(CC)CCN(Cc1cc2cc3c(cc2[nH]c1=O)OCCO3)C(=S)NC do in these assays?
TAAR1 ag: 0; OX1R antag-1: -4; OX1R antag-2: 5; GalR3 antag: -11; TAAR1 antag: 0; CHO parental Ca: -4

Results for NC(Cc1ccccc1)c1csc(NC(=O)c2cccc(OC(F)(F)F)c2)n1 (stereo not drawn) ?
TAAR1 ag: 45*; GalR3 antag: -8; TAAR1 antag: 12

Results for COCCNC(=O)C1C(=O)Nc2ccccc2C(=O)N1Cc1ccccc1 (stereo not drawn) ?
TAAR1 ag: 0; GalR3 antag: -7; TAAR1 antag: 2

How did COc1cccc(-c2ccc(NC(=O)C3CCCN(CCCn4cccn4)C3)cc2)c1 (stereo not drawn) do in these assays?
TAAR1 ag: 10; OX1R antag-1: -7; OX1R antag-2: 7; GalR3 antag: -2; TAAR1 antag: 9; CHO parental Ca: -9

Results for O=C(c1ccc(CSc2nc3ccncc3[nH]2)cc1)N1CCN(c2cccc(Cl)c2)CC1 ?
TAAR1 ag: 3; OX1R antag-1: 22; OX1R antag-2: 34*; TAAR1 antag: 43; CHO parental Ca: 73*

Results for Cc1ccc(NC(=O)C2C(c3ccccc3)C2(Cl)Cl)c(C)c1 (stereo not drawn) ?
TAAR1 ag: -4; OX1R antag-1: 10; OX1R antag-2: 77*; GalR3 antag: -2; TAAR1 antag: -20; CHO parental Ca: 7

What do the screens show for `Cn1c(=O)c2c(n(C)c1=O)=NC1(CCCCC1)ON=2`?
TAAR1 ag: 14; OX1R antag-1: -15; OX1R antag-2: 71*; GalR3 antag: -3; TAAR1 antag: -5; CHO parental Ca: 2

Results for Cc1cccn2c(=O)c3cc(C(N)=S)c(=N)n(CCCN4CCOCC4)c3nc12 ?
TAAR1 ag: -1; OX1R antag-1: -14; OX1R antag-2: 64; GalR3 antag: -3; TAAR1 antag: 16; CHO parental Ca: -12

What do the screens show for `CC(C)NC(=O)NC(=O)CSc1nnc(COc2ccccc2F)n1C(C)C1CC2CCC1C2` (stereo not drawn)?
OX1R antag-1: 5; OX1R antag-2: 0; CHO parental Ca: 70*

How did N#Cc1ccccc1CN1C(=O)NC2(CCCCCC2)C1=O do in these assays?
TAAR1 ag: 0; OX1R antag-1: -14; OX1R antag-2: -14; GalR3 antag: -7; TAAR1 antag: -14; CHO parental Ca: -7

Results for Cc1ccnc(N2C(=O)c3ccccc3C2=O)c1 ?
TAAR1 ag: 1; OX1R antag-1: -8; OX1R antag-2: -9; GalR3 antag: -9; TAAR1 antag: -1; CHO parental Ca: -4

How did CCN(C(=O)COC(=O)c1cccnc1SC)C1CCCCC1 do in these assays?
TAAR1 ag: 4; OX1R antag-1: 31; OX1R antag-2: 57*; GalR3 antag: -6; TAAR1 antag: -18; CHO parental Ca: -14

What do the screens show for `COc1ccc(C(=O)NCCCc2ccccc2)cc1OC`?
TAAR1 ag: 6; OX1R antag-1: -13; OX1R antag-2: 2; GalR3 antag: -9; TAAR1 antag: -10; CHO parental Ca: -6

Results for CC1=C(C(N)=O)C(c2ccc(Br)cc2)n2nc(CCCO)nc2N1 (stereo not drawn) ?
TAAR1 ag: -1; OX1R antag-1: -23; OX1R antag-2: -6; GalR3 antag: -7; TAAR1 antag: -1; CHO parental Ca: 0

How did C[C@@H]1COc2cccc(N3CCC[C@H]3CO)c2S(=O)(=O)N1 do in these assays?
TAAR1 ag: 3; GalR3 antag: -2; TAAR1 antag: -23

Results for C[C@H](CO)N1C[C@H](C)[C@@H](CN(C)C(=O)Nc2ccc3c(c2)OCO3)Oc2c(NC(=O)c3ccncc3)cccc2C1=O ?
TAAR1 ag: 7; OX1R antag-1: -5; OX1R antag-2: 11; GalR3 antag: -6; TAAR1 antag: 26; CHO parental Ca: -2

Screening results from PubChem.
